Consider two compounds from ChEMBL document CHEMBL5108036, “A concise SAR-analysis of antimicrobial cationic amphipathic barbiturates for an improved activity-toxicity profile” (Eur J Med Chem, 2022).

For orientation: MIC means the least concentration at which growth counts as inhibited. By EC50 is commonly meant the midpoint of the concentration-response curve.

A short description of series [1]: Selectivity index, ratio HC50 for hemolytic activity in human RBC to MIC for antibacterial activity against Pseudomonas aeruginosa ATCC 27853. It is filed as toxicity. The conditions noted are these: human red blood cells (erythrocytes). A digest of the protocol: (§1)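 SI is the ratio of RBC lysis EC50 to MIC for each reference strain.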
A short description of series [2]: Selectivity index, ratio HC50 for hemolytic activity in human RBC to MIC for antibacterial activity against Bacillus subtilis 168. The series is classed as toxicity. The conditions noted are these: human red blood cells (erythrocytes). In a few lines: as §1
A short description of series [3]: Selectivity index, ratio HC50 for hemolytic activity in human RBC to MIC for antibacterial activity against Staphylococcus aureus ATCC 9144. The conditions noted are these: human red blood cells (erythrocytes). The series is classed as toxicity. In a few lines:
as §1

Series [4] deals with Escherichia coli. In words: Disruption of inner membrane integrity in Escherichia coli K12 (ATCC MC1061) transfected with pCGLS-1 at 6.4 to 12.8 times MIC measured by luciferase based bioluminescence assay. It is filed as functional, organism-based. As to conditions: DDE = dose-dependent effect. In a few lines: (§2)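 Membrane integrity was read with click beetle lucGR luciferase biosensor strains. Cell suspension containing 1 mM D-luciferin was added to the analytes. Luminescence was read every second for 180 s, normalized to an untreated water control and reported as RLU. At least three independent experiments were run.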

Series [5] concerns Bacillus subtilis. In words: Antibacterial activity against Bacillus subtilis 168 incubated for 48 hrs and measured by broth microdilution assay. The series is classed as functional. A digest of the protocol: (§3)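 MICs in µg/mL were measured against the reference strains S. aureus ATCC 9144, B. subtilis 168, E. coli ATCC 25922 and P. aeruginosa ATCC 27853. Compounds were tested as di-TFA salts.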

Series [6] relates to Bacillus subtilis. The series is described as follows: Antibacterial activity against Bacillus subtilis 168 (ATCC 23857) expressing lux operon in sacA locus (PliaG) assessed as decrease in bacterial viability at 3.2 to 51.2 ug/ml. It is filed as functional, organism-based. The conditions noted are these: dose 3.2-51.2 µg/ml. In a few lines: (§4)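 Biosensor strains (B. subtilis 168; E. coli K12) carry the Photorhabdus luminescens lux operon, so no substrate is added. Cell suspension, about 100-fold denser than in the MIC assay, was added to the analytes. Light was read every second for 180 s, normalized to an untreated water control and reported as RLU. At least three independent experiments were run.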

Series [7] concerns Escherichia coli. In words: Disruption of outer membrane integrity in Escherichia coli K12 (ATCC MC1061) transfected with pCGLS-1 at 3.2 ug/ml measured by NPN based fluorescence assay. The conditions noted are these: dose 3.2 µg/ml, DDE = dose-dependent effect. The series is classed as functional, organism-based. In a few lines:
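E. coli K12 outer membrane permeability was measured by 1-N-phenylnaphthylamine uptake. Cell suspension with 20 µM NPN was added to the analytes. Fluorescence was read every second for 180 s, normalized to an untreated water control and reported as RFU. At least three independent experiments were run.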

The subject of series [8] is Staphylococcus aureus. The series is described as follows: Antibacterial activity against Staphylococcus aureus ATCC 9144 incubated for 48 hrs and measured by broth microdilution assay. The series is classed as functional. In a few lines: as §3
For orientation: Broth dilution looks for growth in wells or tubes with falling amounts of substance.

Series [9] concerns Escherichia coli. In words: Antibacterial activity against Escherichia coli K12 (ATCC MC1061) transfected with pCGLS-1 assessed as decrease in bacterial viability at 3.2 to 51.2 ug/ml. It is filed as functional, organism-based. The conditions noted are these: dose 3.2-51.2 µg/ml. A digest of the protocol: as §4
Series [10] relates to Bacillus subtilis. The series is described as follows: Disruption of inner membrane integrity in Bacillus subtilis 168 (ATCC 23857) at 1.56 to 50 ug/ml measured by luciferase based bioluminescence assay. The series is classed as functional, organism-based. The conditions noted are these: dose 1.56-50 µg/ml. In a few lines:
as §2

Series [11] deals with Pseudomonas aeruginosa. The series is described as follows: Antibacterial activity against Pseudomonas aeruginosa ATCC 27853 incubated for 48 hrs and measured by broth microdilution assay. It is filed as functional. A digest of the protocol:
as §3

Series [12] has as its system Escherichia coli. In words: Antibacterial activity against Escherichia coli ATCC 25922 incubated for 48 hrs and measured by broth microdilution assay. It is filed as functional. In a few lines: as §3
In series [13] the test system is Escherichia coli. In words: Antibacterial activity against in Escherichia coli K12 (ATCC MC1061) transfected with pCGLS-1 assessed as decrease in cell viability at 25.6 to 51.2 ug/ml measured by NPN based fluorescence assay. It is filed as functional, organism-based. The conditions noted are these: dose 25.6-51.2 µg/ml. A digest of the protocol:
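At the end of the NPN outer membrane assay in E. coli K12, a 10 µL sample was spotted on an agar plate to assess bacterial viability.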

A short description of series [14]: Hemolytic activity in human RBC measured after 1 hr by microplate reader method. It is filed as toxicity, cell-based, Erythrocyte. As to conditions: human, human red blood cells (erythrocytes). A digest of the protocol:
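Human red blood cell lysis was used as the cytotoxicity read-out, expressed as EC50 in µg/mL. The highest concentration tested was 500 µM. Compounds were tested as di-TFA salts.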

A short description of series [15]: Selectivity index, ratio HC50 for hemolytic activity in human RBC to MIC for antibacterial activity against Escherichia coli ATCC 25922. The conditions noted are these: human red blood cells (erythrocytes). The series is classed as toxicity. A digest of the protocol: as §1
In series [16] the test system is Bacillus subtilis. In words: Disruption of inner membrane integrity in Bacillus subtilis 168 ATCC 23857 measured by luciferase based bioluminescence assay. It is filed as functional. A digest of the protocol: (§5)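 Biosensor strains express click-beetle luciferase (lucGR), whose light output needs externally added D-luciferin; light rises when a damaged membrane lets substrate in. Cell suspension with 1 mM D-luciferin is added to the analytes, and luminescence is read every second for 180 s. Signal is normalized to an untreated water control. Cell density is about 100-fold that of the MIC assay, with at least three independent experiments.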

The subject of series [17] is Escherichia coli. In words: Disruption of inner membrane integrity in Escherichia coli K12 (ATCC MC1061) transfected with pCGLS-1 measured by luciferase based bioluminescence assay. The series is classed as functional. In a few lines:
as §5

≈ marks a conversion by molar mass, not a printed value. Calls of active or inactive are those of the source. The rule behind the calls is not given here.

In the case of `N=C(N)NCCCCN1C(=O)N(CCCCNC(=N)N)C(=O)C(Cc2ccc(C(F)(F)F)cc2)(Cc2cc(Br)cc(Br)c2)C1=O.O=C(O)C(F)(F)F.O=C(O)C(F)(F)F` (configuration not stated), the selectivity ratio worked out at 10 in [1], 40 in series [2], 81 in series [3] and 81 in series [15]. Further, the Activity entry in [4] and in [7] was “Dde” throughout. Further, the MIC is 4 µg/mL in series [5], 2 µg/mL in [8], 16 µg/mL in [11] and 2 µg/mL in series [12]. Besides, the result in series [6], in series [9], in [10] and in [13] was Active. Besides, it took 161 µg/mL to reach a half-maximal effect in [14] (EC50 at 1 h).

Consider `N=C(NCCCCCCNC(=N)NC(=N)Nc1ccc(Cl)cc1)NC(=N)Nc1ccc(Cl)cc1` [CHLORHEXIDINE], for which the MIC in series [16] and in series [17] was 1.5 µg/mL (≈ 2.97 µM) each time.
